Activity calls are given as the source filed them.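 The calls were made as follows: active = Cell killing by compound with TRAIL above both separate effects added together, at all three tested doses; inactive = the rest.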
Test system: MCF7 TRAIL potentiation, ATPlite luminescence, 24 h
Assay: TRAIL cytotoxicity enhancement in resistant cancer cells, confirmation, cell-based, MCF7, ATPlite luminescence, 24 h (AID 1748)
Conditions: stronger effect = higher value
Method in brief: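 Measured by: ATPlite luminescence | Assay system: TRAIL-resistant MCF7 cells | Schedule: 24 h settling, 4 h compound, 24 h TRAIL, 37 °C | Probe or stimulus: TRAIL, added after compound pretreatment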

[1] = compound alone 1.25 uM, at 1.25 µM
[2] = compound alone 2.5 uM, at 2.5 µM
[3] = compound alone, no TRAIL, at 5 µM
[4] = compound plus TRAIL 1.25 uM, at 1.25 µM
[5] = compound plus TRAIL 2.5 uM, at 2.5 µM

Structure (SMILES)	cytotoxicity with TRAIL (at 5 µM)	cytotoxicity [1] [%]	cytotoxicity [2] [%]	cytotoxicity [3] [%]	cytotoxicity with TRAIL [4] [%]	cytotoxicity with TRAIL [5] [%]
CCSc1nc(-c2ccccc2)nc(C(Cl)Cl)n1	72%	0	0	28	44	52
CSc1nc(-c2ccc(C)cc2)nc(C(Cl)Cl)n1	57% (inactive)	0	8	26	37	48
CSc1nc(-c2ccccc2)nc(C(Cl)Cl)n1	82% (inactive)	0	36	55	55	74

— PubChem BioAssay AID1748 (Sanford-Burnham Center for Chemical Genomics, 2009)
